Laboratory results as given in ChEMBL document CHEMBL1124106, “Synthesis of diethylenetriaminepentaacetic acid conjugated inulin and utility for cellular uptake of liposomes” (J Med Chem, 1988).
Several values for one entry are separate records, joined by “and”; a condition that tells them apart may be missing. Equal values may be shown once.

Key:
[1] = test system: Mus musculus; test: Biodistribution in mice heart, after 48 hr of intravenous administration of 1-2 ug of compound (entrapped in bovine brain sphingomyelin/ cholesterol multilamellar vehicles); format: ADME, organism-based; conditions: in vivo
How it was run: (§1)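 BALB/c mice (about 25 g), 3–5 per group, given 50–100 μL tail-vein injection of 111In-labeled conjugate entrapped in SM/CH (2:1 mol/mol) multilamellar vesicles, approx. 100 000 cpm; dose 1–2 μg phospholipid/g body weight. Killed by cervical dislocation at set times; blood, cumulative excretion and rinsed, blotted, weighed tissues γ-counted, blood background subtracted. Result is % injected dose ± SD.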

[2] = test system: Mus musculus; test: Biodistribution in mice intestine, after 1 hr of intravenous administration of 1-2 ug of compound (entrapped in bovine brain sphingomyelin/ cholesterol multilamellar vehicles); format: ADME, organism-based; conditions: in vivo; how it was run: as §1
[3] = test system: Mus musculus; test: Biodistribution in mice intestine, after 24 hr of intravenous administration of 1-2 ug of compound (entrapped in bovine brain sphingomyelin/ cholesterol multilamellar vehicles); format: ADME, organism-based; conditions: in vivo; how it was run: as §1
[4] = test system: Mus musculus; test: Biodistribution in mice intestine, after 48 hr of intravenous administration of 1-2 ug of compound (entrapped in bovine brain sphingomyelin/ cholesterol multilamellar vehicles); format: ADME, organism-based; conditions: in vivo; how it was run: as §1
[5] = test system: Mus musculus; test: Biodistribution in mice kidneys, after 24 hr of intravenous administration of 1-2 ug of compound (entrapped in bovine brain sphingomyelin/ cholesterol multilamellar vehicles); format: ADME, organism-based, Kidney; conditions: in vivo; how it was run: as §1
[6] = test system: Mus musculus; test: Biodistribution in mice liver, after 1 hr of intravenous administration of 1-2 ug of compound (entrapped in bovine brain sphingomyelin/ cholesterol multilamellar vehicles); format: ADME, organism-based; conditions: in vivo; how it was run: as §1
[7] = test system: Mus musculus; test: Biodistribution in mice liver, after 48 hr of intravenous administration of 1-2 ug ofcompound (entrapped in bovine brain sphingomyelin/ cholesterol multilamellar vehicles); format: ADME, organism-based; conditions: in vivo; how it was run: as §1
[8] = test system: Mus musculus; test: Biodistribution in mice lung, after 12 hr of intravenous administration of 1-2 ug ofcompound (entrapped in bovine brain sphingomyelin/ cholesterol multilamellar vehicles); format: ADME, organism-based; conditions: in vivo; how it was run: as §1
[9] = test system: Mus musculus; test: Biodistribution in mice lung, after 48 hr of intravenous administration of 1-2 ug of compound (entrapped in bovine brain sphingomyelin/ cholesterol multilamellar vehicles); format: ADME, organism-based; conditions: in vivo; how it was run: as §1
[10] = test system: Mus musculus; test: Biodistribution in mice skin, after 12 hr of intravenous administration of 1-2 ug of compound (entrapped in bovine brain sphingomyelin/ cholesterol multilamellar vehicles); format: ADME, organism-based, Zone of skin; conditions: in vivo; how it was run: as §1
[11] = test system: Mus musculus; test: Biodistribution in mice fat, after 24 hr of intravenous administration of 1-2 ug of compound (entrapped in bovine brain sphingomyelin/ cholesterol multilamellar vehicles); format: ADME, organism-based; conditions: in vivo; how it was run: as §1
[12] = test system: Mus musculus; test: Biodistribution in mice heart, after 12 hr of intravenous administration of compound (entrapped in bovine brain sphingomyelin/ cholesterol multilamellar vehicles); format: ADME, organism-based; conditions: in vivo; how it was run: as §1
[13] = Biodistribution in mice excretion, after 1 hr of intravenous administration of 1-2 ug of compound (entrapped in bovine brain sphingomyelin/ cholesterol multilamellar vehicles); format: ADME, organism-based; conditions: mouse, excretion (excreta, not specified further), read-out: ID; how it was run: as §1
[14] = test system: Mus musculus; test: Biodistribution of compound in mice carcass after 0.17 hr of intravenous injection; format: ADME, organism-based; conditions: in vivo
How it was run: (§2)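 BALB/c mice (about 25 g), n = 4. Free ¹¹¹In- or ⁶⁷Ga-labeled compound (50–100 μL, about 100 000 cpm) was injected into a tail vein. Mice were held in separate cages and killed by cervical dislocation, with blood and cumulative excreta collected. Tissues were rinsed, blotted, weighed and γ-counted, with blood background subtracted (blood volume 8.0%). Values are % injected dose ± SD.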

[15] = (§3) Biodistribution of compound in mice excretion after 0.17 hr of intravenous injection; format: ADME, organism-based; conditions: mouse, excretion (excreta, not specified further), read-out: ID; how it was run: as §2
[16] = test system: Mus musculus; test: as §3; format: ADME, organism-based; conditions: in vivo, 0.17 h; how it was run: as §2
[17] = (§4) Biodistribution of compound in mice excretion after 21 hr of intravenous injection; format: ADME, organism-based; conditions: mouse, excretion (excreta, not specified further), read-out: ID; how it was run: as §2
[18] = test system: Mus musculus; test: as §4; format: ADME, organism-based; conditions: in vivo, 21 h; how it was run: as §2
[19] = test system: Mus musculus; test: Biodistribution of compound in mice intestine after 0.17 hr of intravenous injection; format: ADME, organism-based; conditions: in vivo; how it was run: as §2
[20] = test system: Mus musculus; test: Biodistribution of compound in mice intestine after 1 hr of intravenous injection; format: ADME, organism-based; conditions: in vivo; how it was run: as §2
[21] = test system: Mus musculus; test: Biodistribution of compound in mice intestine after 21 hr of intravenous injection; format: ADME, organism-based; conditions: in vivo; how it was run: as §2
[22] = test system: Mus musculus; test: Biodistribution of compound in mice kidneys after 21 hr of intravenous injection; format: ADME, organism-based, Kidney; conditions: in vivo; how it was run: as §2
[23] = test system: Mus musculus; test: Biodistribution of compound in mice leg muscle after 0.17 hr of intravenous injection; format: ADME, organism-based, Muscle tissue; conditions: in vivo; how it was run: as §2
[24] = test system: Mus musculus; test: Biodistribution in mice spleen, after 24 hr of intravenous administration of 1-2 ug of compound (entrapped in bovine brain sphingomyelin/ cholesterol multilamellar vehicles); format: ADME, organism-based; conditions: in vivo; how it was run: as §1
[25] = test system: Mus musculus; test: Biodistribution in mice brain, after 12 hr of intravenous administration of 1-2 ug of compound (entrapped in bovine brain sphingomyelin/ cholesterol multilamellar vehicles); format: ADME, organism-based; conditions: in vivo; how it was run: as §1
[26] = test system: Mus musculus; test: Biodistribution in mice brain, after 1 hr of intravenous administrating 1-2 ug of compound (entrapped in bovine brain sphingomyelin/ cholesterol multilamellar vehicles); format: ADME, organism-based; conditions: in vivo; how it was run: as §1
[27] = test system: Mus musculus; test: Biodistribution in mice carcass, after 12 hr of intravenous administration of 1-2 ug of compound (entrapped in bovine brain sphingomyelin/ cholesterol multilamellar vehicles); format: ADME, organism-based; conditions: in vivo; how it was run: as §1
[28] = test system: Mus musculus; test: Biodistribution in mice carcass, after 1 hr of intravenous administration of 1-2 ug ofcompound (entrapped in bovine brain sphingomyelin/ cholesterol multilamellar vehicles); format: ADME, organism-based; conditions: in vivo; how it was run: as §1
[29] = test system: Mus musculus; test: Biodistribution in mice carcass, after 24 hr of intravenous administration of 1-2 ug ofcompound (entrapped in bovine brain sphingomyelin/ cholesterol multilamellar vehicles); format: ADME, organism-based; conditions: in vivo; how it was run: as §1
[30] = test system: Mus musculus; test: Biodistribution in mice stomach, after 48 hr of intravenous administration of 1-2 ug of compound (entrapped in bovine brain sphingomyelin/ cholesterol multilamellar vehicles); format: ADME, organism-based; conditions: in vivo
How it was run: (§5)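 BALB/c mice (about 25 g), groups of 2–5. Compound ¹¹¹In-loaded into SM/CH (2:1, mol/mol) multilamellar vesicles, given as a single tail-vein injection. Lipid dose was 1–2 μg phospholipid/g body weight, in 50–100 μL carrying about 100 000 cpm. Mice were killed by cervical dislocation. Organs were rinsed, blotted, weighed and γ-counted, with blood background subtracted. Values are % injected dose ± SD.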

[31] = test system: Mus musculus; test: Biodistribution in mice tail, after 12 hr of intravenous administration of 1-2 ug of compound (entrapped in bovine brain sphingomyelin/ cholesterol multilamellar vehicles); format: ADME, organism-based; conditions: in vivo; how it was run: as §5
[32] = test system: Mus musculus; test: Biodistribution of compound in mice liver after 0.17 hr of intravenous injection; format: ADME, organism-based; conditions: in vivo; how it was run: as §2
[33] = test system: Mus musculus; test: Biodistribution of compound in mice skin after 0.17 hr of intravenous injection; format: ADME, organism-based, Zone of skin; conditions: in vivo; how it was run: as §2
[34] = test system: Mus musculus; test: Biodistribution of compound in mice skin after 1 hr of intravenous injection; format: ADME, organism-based, Zone of skin; conditions: in vivo; how it was run: as §2
[35] = test system: Mus musculus; test: Biodistribution of compound in mice spleen after 21 hr of intravenous injection; format: ADME, organism-based; conditions: in vivo; how it was run: as §2
[36] = test system: Mus musculus; test: Biodistribution in mice blood, after 12 hr of intravenous administration of 1-2 ug of compound (entrapped in bovine brain sphingomyelin/ cholesterol multilamellar vehicles); format: ADME, organism-based; conditions: in vivo; how it was run: as §1
[37] = test system: Mus musculus; test: Biodistribution in mice blood, after 24 hr of intravenous administration of 1-2 ug of compound (entrapped in bovine brain sphingomyelin/ cholesterol multilamellar vehicles); format: ADME, organism-based; conditions: in vivo; how it was run: as §1
[38] = test system: Mus musculus; test: Biodistribution in mice carcass, after 48 hr of intravenous administrating 1-2 ug of compound (entrapped in bovine brain sphingomyelin/ cholesterol multilamellar vehicles); format: ADME, organism-based; conditions: in vivo; how it was run: as §1
[39] = test system: Mus musculus; test: Biodistribution of compound in mice blood after 0.17 hr of intravenous injection; format: ADME, organism-based; conditions: in vivo; how it was run: as §2
[40] = test system: Mus musculus; test: Biodistribution of compound in mice tail after 0.17 hr of intravenous injection; format: ADME, organism-based; conditions: in vivo; how it was run: as §2

## NCCNC(=O)CN(CCN(CCN(CC(=O)O)CC(=O)O)CC(=O)O)CC(=O)O
[1]
  ID: 0%
[2]
  ID: 0.7%
[3]
  ID: 0.8%
[4]
  ID: 0.6%
[5]
  ID: 0.5%
[6]
  ID: 55.1%
[7]
  ID: 62.4%
[8]
  ID: 0.1%
[9]
  ID: 0.2%
[10]
  ID: 1.1%
[11]
  ID: 0.4%
[12]
  ID: 0%
[13]
  dose excreted at 1 h: 0%
[14]
  ID: 14.2% and 19.3%
[15]
  dose excreted at 0.17 h: 3.6%
[16]
  ID: 3.2%
[17]
  dose excreted at 21 h: 77.1%
[18]
  ID: 69.5%
[19]
  ID: 2.2% and 2.4%
[20]
  ID: 0.8% and 1.4%
[21]
  ID: 2.2% and 5.8%
[22]
  ID: 0.8% and 0.9%
[23]
  ID: 3.2% and 3.1%
[24]
  ID: 1.9%
[25]
  ID: 0%
[26]
  ID: 0%
[27]
  ID: 2%
[28]
  ID: 4%
[29]
  ID: 2.1%
[30]
  ID: 0%
[31]
  ID: 2.7%
[32]
  ID: 0.6% and 1.3%
[33]
  ID: 15.6% and 15.1%
[34]
  ID: 5.8% and 7.7%
[35]
  ID: 0.1%
[36]
  ID: 0.5%
[37]
  ID: 0.4%
[38]
  ID: 1.3%
[39]
  ID: 21.1% and 20.9%
[40]
  ID: 3.8% and 3.7%
